Source: ChEMBL document CHEMBL5104186, “Structure-Activity Relationship and Neuroprotective Activity of 1,5-Dihydro-2H-naphtho[1,2-b][1,4]diazepine-2,4(3H)-diones as P2X4 Receptor Antagonists” (J Med Chem, 2022)
The source made the active and inactive calls. No cut-off for these calls is given here.

Assays:
[1] = molecular target: T1, P2X purinoceptor 3 (Homo sapiens) (UniProt P56373); assay: Antagonist activity at human P2X3R transfected in CHO-K1 cells at 30 uM preincubated for 30 mins followed by alpha,beta-meATP addition by fluorescence based assay relative to control; type: cell-based; design: scale not given: the % may be the effect or the level left
T1 sequence (whole entry): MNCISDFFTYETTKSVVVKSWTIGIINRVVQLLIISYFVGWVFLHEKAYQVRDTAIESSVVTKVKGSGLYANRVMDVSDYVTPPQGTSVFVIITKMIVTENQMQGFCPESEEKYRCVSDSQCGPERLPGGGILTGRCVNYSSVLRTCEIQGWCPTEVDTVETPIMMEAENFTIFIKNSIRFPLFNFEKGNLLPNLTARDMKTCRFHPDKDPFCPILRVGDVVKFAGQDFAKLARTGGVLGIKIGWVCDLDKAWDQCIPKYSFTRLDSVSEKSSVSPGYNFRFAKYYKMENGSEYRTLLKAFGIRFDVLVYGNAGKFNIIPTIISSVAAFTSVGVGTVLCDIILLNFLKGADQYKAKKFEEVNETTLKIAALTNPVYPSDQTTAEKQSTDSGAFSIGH

[2] = molecular target: T2, P2X purinoceptor 1 (Homo sapiens) (UniProt P51575); assay: Antagonist activity at human P2X1R transfected in CHO-K1 cells at 30 uM preincubated for 30 mins followed by alpha,beta-meATP addition by […] based assay relative to control; type: cell-based; design: scale not given: the % may be the effect or the level left
T2 sequence (whole entry): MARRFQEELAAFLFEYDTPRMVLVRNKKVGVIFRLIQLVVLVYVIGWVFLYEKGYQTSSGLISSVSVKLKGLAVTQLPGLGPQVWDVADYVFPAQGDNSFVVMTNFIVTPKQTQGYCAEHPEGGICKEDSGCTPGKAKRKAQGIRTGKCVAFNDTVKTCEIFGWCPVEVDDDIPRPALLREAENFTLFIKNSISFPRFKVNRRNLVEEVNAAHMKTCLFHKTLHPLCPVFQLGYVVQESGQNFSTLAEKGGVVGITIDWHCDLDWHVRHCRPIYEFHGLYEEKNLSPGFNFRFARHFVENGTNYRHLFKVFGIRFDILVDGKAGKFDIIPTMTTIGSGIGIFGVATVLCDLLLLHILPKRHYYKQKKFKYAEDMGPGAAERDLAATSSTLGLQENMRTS

[3] = molecular target: P2X2/P2X3 heterotrimeric receptor (Homo sapiens) (UniProt Q9UBL9+P56373); assay: Antagonist activity at human P2X2/3R transfected in CHO-K1 cells at 30 uM preincubated for 30 mins followed by alpha,beta-meATP addition by fluorescence based assay relative to control; type: cell-based; design: scale not given: the % may be the effect or the level left
[4] = molecular target: T3, P2X purinoceptor 4 (Homo sapiens) (UniProt Q99571); assay: Antagonist activity at human P2X4R transfected in HEK293 cells at 30 uM preincubated for 30 mins followed by CTP addition by fluorescence based assay relative to control; type: cell-based; design: scale not given: the % may be the effect or the level left
T3 sequence (whole entry): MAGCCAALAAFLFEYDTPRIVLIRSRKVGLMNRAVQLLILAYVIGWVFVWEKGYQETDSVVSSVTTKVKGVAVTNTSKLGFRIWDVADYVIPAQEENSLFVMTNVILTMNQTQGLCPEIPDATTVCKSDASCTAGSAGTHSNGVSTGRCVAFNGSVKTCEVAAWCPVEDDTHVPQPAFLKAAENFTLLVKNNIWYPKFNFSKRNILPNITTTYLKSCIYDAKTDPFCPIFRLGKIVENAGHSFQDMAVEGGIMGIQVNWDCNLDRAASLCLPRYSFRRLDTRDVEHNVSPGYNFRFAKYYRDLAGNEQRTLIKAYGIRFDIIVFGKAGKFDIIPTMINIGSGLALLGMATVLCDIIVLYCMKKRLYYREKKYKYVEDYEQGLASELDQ

P2X purinoceptor 4 = molecular target: T4, P2X purinoceptor 4 (Homo sapiens, UniProt Q99571); assay: Antagonist activity at human P2X4R transfected in HEK293 cells preincubated for 30 mins followed by CTP addition by fluorescence based assay; type: cell-based
T4 sequence (Q99571 whole entry): T3 sequence (whole entry)

Mus musculus [5] = assay: Neuroprotective activity in Wild type C57B/6 mouse model of middle cerebral artery occlusion assessed as reduction in infract damage at […] administered for 3 days by TTC staining based assay; type: functional, organism-based; conditions: time 3.0 day
MDM [6] = assay: Inhibition of ATP-induced calcium influx in human monocytes derived macrophages preincubated for 15 mins followed by ATP addition and measured upto 4 mins by laser scanning confocal microscopic analysis; type: functional, cell-based; conditions: dose 0.6-3 µM, time <= 19.0 min, DDE = dose-dependent effect
Procedure, shortened: (§1)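 Monocytes matured into macrophages with GM-CSF (5 ng/mL) for 5–7 days, then seeded 10^4 cells/dish for ≥24 h. Calbryte 590 AM loaded for 60 min in HBSS/HEPES. Cells pretreated 15 min with 0–3 μM compound, then 50 μM ATP added; confocal images taken every 6 s for up to 4 min. Read-out is peak cytosolic Ca2+ amplitude (F/F0). Mean ± SEM; ANOVA with Tukey.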

Mus musculus [7] = assay: Improvement in learning and memory in C57B/6 mouse model of middle cerebral artery occlusion at 3 mg/kg measured after 4 weeks post stroke by NORT; type: functional, organism-based
Procedure, shortened: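 Middle-aged C57B/6 mice (both sexes) underwent MCAO and received a 3-day subcutaneous minipump infusion from reperfusion (vehicle PBS). NORT was run 4 weeks post-stroke: 1 h acclimatisation, 10 min habituation, 10 min trial with two identical objects, then a test 24 h later with one novel object. Discrimination index = (TN − TF)/(TN + TF). One-way ANOVA with Tukey; n = 5–11/group.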

Mus musculus [8] = assay: Neuroprotective activity in Wild type C57B/6 mouse model of middle cerebral artery occlusion assessed as reduction in tissue atrophy at […] administered for 3 days measured after 35 days by CV staining based assay; type: functional, organism-based; conditions: time 3.0 day
[9] = molecular target: T5, 5-hydroxytryptamine receptor 2C (Homo sapiens, UniProt P28335); assay: Binding affinity to human 5HT2C serotonin receptor
T5 sequence (P28335 whole entry): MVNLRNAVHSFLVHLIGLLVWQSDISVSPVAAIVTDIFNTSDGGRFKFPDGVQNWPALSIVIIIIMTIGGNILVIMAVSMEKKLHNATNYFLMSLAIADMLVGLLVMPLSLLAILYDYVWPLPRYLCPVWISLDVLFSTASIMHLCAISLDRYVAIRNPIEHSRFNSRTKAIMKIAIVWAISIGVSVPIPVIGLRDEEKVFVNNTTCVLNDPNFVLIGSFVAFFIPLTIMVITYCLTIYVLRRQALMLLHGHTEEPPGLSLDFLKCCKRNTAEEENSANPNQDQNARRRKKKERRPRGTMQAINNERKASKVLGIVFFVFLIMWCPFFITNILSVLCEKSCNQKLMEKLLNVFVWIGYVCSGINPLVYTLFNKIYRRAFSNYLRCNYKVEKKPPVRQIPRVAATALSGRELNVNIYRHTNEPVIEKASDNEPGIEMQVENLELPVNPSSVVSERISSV
Procedure, shortened: (§2)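 Off-target radioligand binding was run by the NIMH Psychoactive Drug Screening Program across 45 receptors, channels and transporters. Ki in nM, given as mean ± SEM.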

Mus musculus [10] = assay: Neuroprotective activity in Wild type C57B/6 mouse model of middle cerebral artery occlusion assessed as reduction in cortical infract volume at […] administered for 3 days; type: functional, organism-based; conditions: time 3.0 day
[11] = Effect on locomotor activity in C57B/6 mouse model of middle cerebral artery occlusion at 1.5 to 3 mg/kg/day measured over 4 weeks after stroke by open field test; type: toxicity, organism-based; conditions: in vivo, 672 h, dose 1.5-3 mg/kg/day
Procedure, shortened: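 C57B/6 mice underwent MCAO and received a subcutaneous Alzet minipump (vehicle 1× PBS) at reperfusion, delivering compound for 3 days. Open-field test: 10 min exploration of a 16″ acrylic box at several time points; total beam breaks recorded. Mean ± S.D.; n = 8–15/group, both sexes.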

Mus musculus [12] = assay: Neuroprotective activity in Wild type C57B/6 mouse model of middle cerebral artery occlusion assessed as reduction in hemispheric infract size at 0.5 to 3 mg/kg/day administered for 3 days; type: functional, organism-based; conditions: dose 0.5-3 mg/kg/day, time 3.0 day
Procedure, shortened: (§3)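 C57B/6 mice (8–12-week-old males; 12–13-month-old mice in one study) underwent MCAO (filament, laser Doppler confirmation, 37 °C). At reperfusion a subcutaneous Alzet pump was implanted, giving 0.5–3.0 or 5.0 mg/kg/day for 3 days; vehicle was PBS. At day 3, TTC-stained coronal sections were scored blind, with edema-corrected (Swanson) infarct volume as % of contralateral. Mean ± S.D.; n = 5–6.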

MDM [13] = assay: Inhibition of ATP-induced calcium influx in human monocytes derived macrophages assessed as decrease in calcium altitude at 0.6 uM preincubated for 15 mins followed by ATP addition and measured upto 4 mins by laser scanning confocal microscopic analysis; type: functional, cell-based; conditions: time <= 19.0 min; procedure, shortened: as §1
D(3) dopamine receptor = D(3) dopamine receptor (Homo sapiens, UniProt P35462); assay: Binding affinity to human D3 dopamine receptor; procedure, shortened: as §2
Mus musculus [14] = assay: Neuroprotective activity in Wild type C57B/6 mouse model of middle cerebral artery occlusion assessed as reduction in hemispheric infract size at 5 mg/kg/day administered for 3 days; type: functional, organism-based; conditions: time 3.0 day; procedure, shortened: as §3

D(3) dopamine receptor, sequence (P35462 whole entry): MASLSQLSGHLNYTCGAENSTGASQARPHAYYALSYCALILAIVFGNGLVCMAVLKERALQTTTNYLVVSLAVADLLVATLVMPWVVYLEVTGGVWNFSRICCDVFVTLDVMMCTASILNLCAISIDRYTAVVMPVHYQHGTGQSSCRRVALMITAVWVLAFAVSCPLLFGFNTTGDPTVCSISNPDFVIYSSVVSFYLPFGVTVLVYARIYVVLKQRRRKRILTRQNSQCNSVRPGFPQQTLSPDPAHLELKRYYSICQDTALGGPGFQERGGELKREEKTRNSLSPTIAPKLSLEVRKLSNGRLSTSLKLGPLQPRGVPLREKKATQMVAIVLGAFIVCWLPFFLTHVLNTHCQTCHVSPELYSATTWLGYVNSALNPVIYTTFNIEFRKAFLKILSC

Row | SMILES | Activity [1] [%] | Activity [2] [%] | Activity [3] [%] | Activity [4] [%] | other results
1 | CC(=O)NCc1ccc2ccc3c(c2c1)NC(=O)CC(=O)N3c1cccc(-c2noc(=S)[nH]2)c1 | 9 | 26 | -5 | 16 | 
2 | O=C1CC(=O)N(c2cccc(-c3noc(=S)[nH]3)c2)c2cc(-c3ccccc3)c3ccccc3c2N1 | 11 | 14 | 10 |  | IC50 (P2X purinoceptor 4): 20.7 µM
3 | NCc1ccc2ccc3c(c2c1)NC(=O)CC(=O)N3c1cccc(-c2noc(=S)[nH]2)c1 | 9 | 8 | 0 | 9 | 
4 | CCN(CC)CC.O=C1CC(=O)N(c2ccnc(-c3noc(=S)[nH]3)c2)c2ccc3ccccc3c2N1 |  |  |  |  | Activity (Mus musculus [5]): Active; inhibition (MDM [6]): Dde; Activity (Mus musculus [7]): Active; Activity (Mus musculus [8]): Active; Ki [9]: 0.006 µM; Activity (Mus musculus [10]): Active; Activity [11]: Non-Toxic; Activity (Mus musculus [12]): Active; inhibition (MDM [13]): Active; Ki (D(3) dopamine receptor): 0.00077 µM
5 | O=C1CC(=O)N(c2cccc(-c3noc(=S)[nH]3)n2)c2ccc3ccccc3c2N1 | 17 | 31 | 15 |  | 
6 | [N-]=[N+]=NCc1ccc2ccc3c(c2c1)NC(=O)CC(=O)N3c1cccc(-c2noc(=S)[nH]2)c1 | 13 | 8 | 4 | 6 | 
7 | [N-]=[N+]=NCc1ccc2c(Br)cc3c(c2c1)NC(=O)CC(=O)N3c1cccc(-c2noc(=S)[nH]2)c1 | 15 | -13 | -4 | 8 | 
8 | O=C1CC(=O)N(c2cc(-c3noc(=S)[nH]3)ccn2)c2ccc3ccccc3c2N1 | 18 | 18 | -6 |  | 
9 | Cc1ccc2c3c(ccc2c1)N(c1cccc(-c2noc(=S)[nH]2)c1)C(=O)CC(=O)N3 |  |  |  |  | Activity (Mus musculus [14]): Active
10 | Cc1ccc2c(Br)cc3c(c2c1)NC(=O)CC(=O)N3c1cccc(-c2noc(=S)[nH]2)c1 | 17 | -2 | -5 |  | IC50 (P2X purinoceptor 4): 11.8 µM
11 | CCc1cc2c(c3ccccc13)NC(=O)CC(=O)N2c1cccc(-c2noc(=S)[nH]2)c1 | 6 | 6 | 10 |  | 
12 | O=C1CC(=O)N(c2cncc(-c3noc(=S)[nH]3)c2)c2ccc3ccccc3c2N1 | 6 | 15 | 25 |  | 
13 | CCCCC#Cc1cc2c(c3ccccc13)NC(=O)CC(=O)N2c1cccc(-c2noc(=S)[nH]2)c1 | 18 | 16 | 1 | 15 | 
14 | Cc1cc(-c2noc(=S)[nH]2)cc(N2C(=O)CC(=O)Nc3c2ccc2ccccc32)c1 | 12 | 16 | 5 |  | 
15 | [N-]=[N+]=NCc1ccc2c3c(ccc2c1)N(c1cccc(-c2noc(=S)[nH]2)c1)C(=O)CC(=O)N3 | 0 | -5 | 2 |  | IC50 (P2X purinoceptor 4): 21.3 µM
16 | O=C1CC(=O)N(c2cccc(-c3noc(=S)[nH]3)c2)c2cc(C#Cc3cccnc3)c3ccccc3c2N1 | 9 | 9 | 13 | 34 | 
17 | O=C1CC(=O)N(c2cccc(-c3noc(=S)[nH]3)c2)c2cc(C#Cc3ccccc3)c3ccccc3c2N1 | 7 | 14 | 5 | -4 | 
